Screens as filed in PubChem BioAssay.
Rows were chosen to be rich in hits. Some 5.4% of all compounds tested hit in one or more screens of this group.
EphB4 antag = antagonists of human EphB4-ephrin-B2 interaction. actives 0.15% (n = 97,000). EphB4 LBD / TNYL-RAW-Alexa532 peptide, fluorescence polarization. P54760. inhibition, % at 7 µM;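 active means inhibition above the screen-wide mean inhibition plus 3 SD, cut at about 15% in these data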;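 further: 0% = DMSO wells and 100% = excess unlabeled TNYL-RAW peptide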
Cav32 inh = inhibitors of human Cav3.2 T-type calcium channel; Cav3.2-expressing cells, Fluo-4 calcium fluorescence FDSS; stronger effect = lower value; B-score at 10 µM; AID 449739; actives 4% (n = 100,000);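 active means single-dose well whose peak fluorescence ratio is a statistical outlier from its plate by either plate-standardised score or position-corrected B-score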
hDAT+cocaine = modulates human dopamine transporter uptake under cocaine. AID 449768. LLC-PK1 hDAT cells, [14C]-dopamine uptake with cocaine IC80; actives deviate in either direction. B-score at 10 µM. actives 1.3% (n = 110,000);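 active means Z score or B-score, a plate-position-corrected score, falls beyond the plate's 99.7% confidence bounds, in either direction; inactive means both scores lie inside the 99.7% bounds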;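 further: scored against the spread of the other compound wells on the same plate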
Target sequence (Q01959 whole entry, looked up): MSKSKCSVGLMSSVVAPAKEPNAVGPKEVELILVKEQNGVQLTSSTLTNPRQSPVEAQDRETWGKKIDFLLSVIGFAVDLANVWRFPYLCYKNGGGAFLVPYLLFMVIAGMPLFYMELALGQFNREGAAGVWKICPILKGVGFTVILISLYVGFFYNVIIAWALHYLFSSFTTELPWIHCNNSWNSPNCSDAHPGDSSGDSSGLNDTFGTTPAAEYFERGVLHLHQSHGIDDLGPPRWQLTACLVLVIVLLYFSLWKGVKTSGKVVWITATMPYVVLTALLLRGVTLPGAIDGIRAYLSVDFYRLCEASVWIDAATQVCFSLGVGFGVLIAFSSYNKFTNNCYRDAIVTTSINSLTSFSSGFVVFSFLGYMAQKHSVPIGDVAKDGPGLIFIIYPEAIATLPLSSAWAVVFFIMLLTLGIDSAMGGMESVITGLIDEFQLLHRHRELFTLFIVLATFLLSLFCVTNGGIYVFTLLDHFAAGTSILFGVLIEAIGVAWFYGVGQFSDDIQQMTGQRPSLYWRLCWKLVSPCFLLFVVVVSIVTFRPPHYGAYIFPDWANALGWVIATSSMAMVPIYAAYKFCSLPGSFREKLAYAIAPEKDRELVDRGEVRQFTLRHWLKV
Rev-RRE block = HIV Rev-RRE protein-RNA interaction inhibition; P05866; inhibition, % at 8 µM; actives 0.79% (n = 97,000); Rev peptide-RRE RNA binding, FRET;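 active means inhibition above the screen-wide mean plus 3 SD, cut at about 35% in these data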;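 further: 0% = median DMSO wells and 100% = median Neomycin B control wells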
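Test system – labelled RRE RNA duplex and labelled Rev peptide · Signal – fluorescein-to-Cy5 FRET, 480 nm excitation · Evaluation – % inhibition of FRET ratio versus controls · Benchmarks – DMSO low control, neomycin B high control · Incubation – 5 min RNA-compound premix plus 15 min binding step, 25 °C · Medium – HEPES pH 7.5 salt buffer with EDTA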
Active calls of the source: *; [ ] = another dose, or the depositor's remark.

`CN(C)/C=C(\C#N)C(=O)c1cccc(Oc2ccc(Br)cc2)c1` gave EphB4 antag 4, Cav32 inh -4.2*, hDAT+cocaine 1.2 and Rev-RRE block 10.
c1ccc(-c2noc(CSc3nnnn3-c3ccccc3)n2)cc1 was read as EphB4 antag 2, Cav32 inh -5*, hDAT+cocaine -0.55 and Rev-RRE block 6.
Screening CC(C)COc1nc2ccccc2c(=O)n1OCC(=O)O returned EphB4 antag -8 and Rev-RRE block -6.
Cn1c(SCc2nc(-c3ccc(Cl)cc3)no2)nnc1-c1ccco1 was read as EphB4 antag 6, hDAT+cocaine 2.4 and Rev-RRE block 8.
Screening O=C(c1ccc(=O)n(Cc2ccc(Cl)c(Cl)c2)c1)N1CCOCC1 returned EphB4 antag 5, Cav32 inh 0.82, hDAT+cocaine 0.086 and Rev-RRE block 6.
`CCCN(N=Nc1cccc([N+](=O)[O-])c1)c1cccc([N+](=O)[O-])c1` gave EphB4 antag -1, Cav32 inh -4.2*, hDAT+cocaine -0.019 and Rev-RRE block 11.
Cc1cccc(NC(=S)NNC(=O)CCn2cc(C)cn2)c1 was read as EphB4 antag 0, Cav32 inh 0.25, hDAT+cocaine 0.35 and Rev-RRE block -1.
Screening COc1ccc2c(c1)c(=O)oc1cc(OCC(=O)N3CCCC(C)C3)ccc12 (stereo unspecified) returned EphB4 antag -3, hDAT+cocaine -2.5* and Rev-RRE block 2.
Screening C=CCn1c(N)c(C(=O)NCC2CCCO2)c2nc3ccccc3nc21 (stereo unspecified) returned EphB4 antag 2, Cav32 inh -2.3, hDAT+cocaine 0.75 and Rev-RRE block 11.
`CC1CCN(C(=S)c2cn(Cc3ccc(F)cc3)c3ccccc23)CC1` gave EphB4 antag 6, Cav32 inh -2, hDAT+cocaine 0.33 and Rev-RRE block 4.
`c1ccc2cc(OCc3nc4ccccc4[nH]3)ccc2c1` gave EphB4 antag 4, Cav32 inh -5.9*, hDAT+cocaine -1.6 and Rev-RRE block 5.
O=C(O/N=C1/CCSc2ccccc21)c1ccc(F)cc1 was read as EphB4 antag 0, Cav32 inh -4.7*, hDAT+cocaine 0.067 and Rev-RRE block 2.
Screening CCOC(=O)c1c(-c2ccc(OC)cc2)csc1NC(=O)CSc1ccccc1 returned EphB4 antag -3, Cav32 inh -4.8*, hDAT+cocaine 0.2 and Rev-RRE block 9.
O=c1[nH]c(Nc2ccc(F)cc2)cc2ccccc12 was read as EphB4 antag 0, Cav32 inh -0.74, hDAT+cocaine -0.15 and Rev-RRE block 47*.
For Cc1cc(/C=C(\C#N)C(=O)NCC2CCCO2)c(C)n1-c1ccc(Cl)cc1 (stereo unspecified) the results were EphB4 antag 1, Cav32 inh -0.96, hDAT+cocaine 0.54 and Rev-RRE block -4.
`Nc1c(Cl)cc(-c2csc(NC(CO)c3nc4ccccc4n3CCOCCO)n2)cc1Cl` (stereo unspecified) gave Cav32 inh 0.062 and hDAT+cocaine 0.35.
Screening O=c1oc2cc(O)ccc2c2c1CCCC2 returned EphB4 antag 3, Cav32 inh 0.47, hDAT+cocaine -0.99 and Rev-RRE block 4.
`CCCCc1c(C(=O)O)cc(OC)cc1C(=O)O` gave Cav32 inh -0.24 and hDAT+cocaine 0.12.
For CNc1ccc(Br)cc(C(=O)/C=C/c2cc(OC)ccc2OC)c1=O the results were EphB4 antag -1, Cav32 inh 0.044, hDAT+cocaine 0.93 and Rev-RRE block 55*.
For Cc1ccc(NS(=O)(=O)c2cc(C(=O)NCc3ccccn3)ccc2Cl)cc1C the results were EphB4 antag 3, Cav32 inh -0.072, hDAT+cocaine -0.46 and Rev-RRE block 8.
`COc1ccccc1NC(=O)Cn1nc(-c2ccc(Cl)cc2)c2ccccc2c1=O` gave EphB4 antag 3, Cav32 inh -4.7*, hDAT+cocaine 2.3 and Rev-RRE block 15.
`N#Cc1c(SCc2ccccc2)nc(N2CCOCC2)c2c1CCCC2` gave EphB4 antag 11, Cav32 inh -5.4*, hDAT+cocaine 0.96 and Rev-RRE block 21.
For CCOC(=O)c1c(NC(=O)CSc2nnnn2C)sc(C)c1-c1ccc(C)cc1 the results were Cav32 inh -4.5* and hDAT+cocaine 0.15.
`CCCCC(=O)Nc1ccc(Cl)cn1` gave EphB4 antag -5, Cav32 inh -0.4, hDAT+cocaine -0.7 and Rev-RRE block 3.
Screening CCO[C@@H]1OC(C(=O)NCc2ccccc2)=C[C@H](c2cn(C(C)=O)c3ccccc23)[C@H]1CCCO returned Cav32 inh -0.61 and hDAT+cocaine 0.093.
For Cc1ccc(S(=O)(=O)N[C@H](C(=O)N2CCC(C(=O)N3CCC[C@H]3C(=O)O)CC2)C(C)C)cc1 the results were EphB4 antag 0, Cav32 inh -1.7, hDAT+cocaine -2 and Rev-RRE block 4.
`N#Cc1c(NC(=O)CCn2cnc3ccccc3c2=O)oc(-c2ccccc2)c1-c1ccccc1` gave EphB4 antag -4, Cav32 inh -9.4*, hDAT+cocaine -0.05 and Rev-RRE block 1.
For O=C1CC(c2ccco2)CC(O)=C1C=Nc1cc(Cl)ccc1O (stereo unspecified) the results were EphB4 antag 1, hDAT+cocaine -8.5* and Rev-RRE block 3.
Screening CC1(C)Cc2c(c(N3CCOCC3)nc3sc(C#N)c(N)c23)CS1 returned EphB4 antag -1, Cav32 inh 1.1, hDAT+cocaine -0.81 and Rev-RRE block 3.
`Cc1sc2ncnc(OCC(=O)NCc3cccs3)c2c1C` gave EphB4 antag 7, Cav32 inh 0.57, hDAT+cocaine 0.25 and Rev-RRE block 2.
Screening CC1(C)NC(=O)N(CC(=O)O)C1=O returned EphB4 antag 1, Cav32 inh -0.47, hDAT+cocaine 0.15 and Rev-RRE block 4.
For Cc1nc2ccc(NC(=O)c3cccc(S(=O)(=O)N4CC(C)OC(C)C4)c3)cc2s1 (stereo unspecified) the results were EphB4 antag -5, Cav32 inh -0.2, hDAT+cocaine 0.61 and Rev-RRE block 13.
For OC(COc1ccc2ccccc2c1)CN1CCN(c2ccc(F)cc2)CC1 (stereo unspecified) the results were Cav32 inh -0.57 and hDAT+cocaine -0.017.
`O=C(NCc1ccccc1)c1onc(CSc2ccccc2)c1C(=O)NCc1ccccc1` gave Cav32 inh -1.9 and hDAT+cocaine 1.6*.
`COc1ccccc1CNC(=O)C(=O)NCC1OCCN1S(=O)(=O)c1ccc2c(c1)OCCO2` (stereo unspecified) gave Cav32 inh 0.47 and hDAT+cocaine 0.38.
For COC(=O)C(C(=O)NCC1CCCO1)C1CCCC1 (stereo unspecified) the results were EphB4 antag -3, Cav32 inh 0.34, hDAT+cocaine 0.0065 and Rev-RRE block -2.
CN1CCN(c2ccccc2NC(=O)c2ccc(OCc3ccccc3)cc2)CC1 was read as EphB4 antag 9, Cav32 inh -1.8, hDAT+cocaine 2.6* and Rev-RRE block 5.
